Assays:
[1] = tested on: E. granulosus s.s. PSCs; test: In vitro drug treatment of PSCs, viability by 1% eosin staining; format: cell-based, Echinococcus granulosus sensu stricto; settings: Echinococcus granulosus, 48 h, read-out: viability of PSCs
Procedure, shortened: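 Protoscoleces came from sheep cysts. They were washed in PBS, digested with 1% pepsin for 30 min and cultured in RPMI 1640 with 10% FBS and penicillin/streptomycin at 37 °C, 5% CO2 for 3 days, with viability above 98%. Wells held 200 PSCs. Compounds came from 20 mM DMSO stocks, at 40 μM final for screening, then 40–240 μM. The control was 1% DMSO. After 48 h, 1% eosin marked dead PSCs red. Three independent experiments, mean ± S.D.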

[2] = tested on: E. granulosus s.s.-infected mice; test: Drug treatment of E. granulosus s.s.-infected mice, cyst weight; format: in vivo, Kunming mice; settings: 50 mg/kg/day oral, 28 days
[3] = tested on: cysts from E. granulosus s.s.-infected mice; test: TEM observation of cysts from treated infected mice; format: in vivo, Kunming mice; settings: 50 mg/kg, oral, 28 days
Procedure, shortened: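 Female Kunming mice, 8 weeks old, were infected intraperitoneally with 50 in vitro-derived microcysts. Infection was confirmed by B-mode ultrasound at 6 months, and mice were randomised into groups of 6. Test compound was given in 0.5% CMC-Na by daily oral gavage (0.1 mL/10 g) for 28 days against a vehicle control. Peritoneal cysts were isolated, and randomly selected cysts were examined by TEM.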

[4] = tested on: PC12 cells; test: MTT cytotoxicity assay in PC12 cells; format: cell-based; settings: 200 μM, 48 h
Procedure, shortened: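 PC12 cells in log phase were grown in RPMI 1640 with 10% horse serum, 5% FBS and penicillin/streptomycin, then seeded at 1×10^4 per well and settled for 12 h at 37 °C, 5% CO2. Compounds were added at 6.25–200 μM final, in triplicate, with a DMSO control, for 48 h. Serum-free medium plus MTT followed for 4 h, then formazan lysate and absorbance at 570 nm. Inhibition = [1−(ODtreated−ODblank)/(ODcontrol−ODblank)]×100%.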

[5] = tested on: PC12 cells; test: Hoechst 33342 staining assay of PC12 cell apoptosis; format: cell-based; settings: 200 μM, 48 h
Procedure, shortened: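 PC12 cells seeded at 1×10^5/well in 6-well plates and grown at 37 °C, 5% CO2 to 70–80% confluence. Test compound at 200 μM for 48 h, with a DMSO control group. Medium removed, Hoechst staining solution added for 30 min at 37 °C, cells washed three times with PBS, and nuclear morphology viewed by inverted fluorescence microscopy.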

[6] = Acute toxicity study in mice; settings: both, Kunming, mouse, in vivo, po, single oral dose

SMILES | viability at 40 µM [1] [%] | cyst weight [2] [g] | cyst ultrastructure (TEM) [3] | PC12 cell viability inhibition [4] [%] | PC12 cell nuclei / morphology (apoptosis) [5] | LD50 at 14 days [6] [mg/kg]
COc1ccc2c(c1)[nH]c1c(C)nccc12 [HM, 7-methoxy-1-methyl-9H-pyrido[3,4-b] indole] | 94.7 ± 4.52 | 6.53 ± 1.56 | fewer microtriches and an unclear germinal layer structure but clear nuclei | 87.02 ± 5.65 | reduced number of cells with varying morphological sizes and significantly denser granules or bright blue fluorescence | 447
CCCSc1ccc2nc(NC(=O)OC)[nH]c2c1 [ABZ, Albendazole] | 94.8 ± 5 |  | fewer microtriches and an unclear germinal layer structure but clear nuclei |  |  | 
